NR2E3 ag-1 – agonists of human nuclear receptor NR2E3; Q9Y5X4; GST-NR2E3/biotin-RetCOR TR-FRET, 1536-well; inhibition of corepressor binding, % at 4.78 µM; 320,000 compounds, 0.12% hits;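 active means percent inhibition above the cutoff of mean plus 3 SD of all tested compounds, set per screening campaign, cut at about 20% in these data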
Target sequence (Q9Y5X4 whole entry, looked up): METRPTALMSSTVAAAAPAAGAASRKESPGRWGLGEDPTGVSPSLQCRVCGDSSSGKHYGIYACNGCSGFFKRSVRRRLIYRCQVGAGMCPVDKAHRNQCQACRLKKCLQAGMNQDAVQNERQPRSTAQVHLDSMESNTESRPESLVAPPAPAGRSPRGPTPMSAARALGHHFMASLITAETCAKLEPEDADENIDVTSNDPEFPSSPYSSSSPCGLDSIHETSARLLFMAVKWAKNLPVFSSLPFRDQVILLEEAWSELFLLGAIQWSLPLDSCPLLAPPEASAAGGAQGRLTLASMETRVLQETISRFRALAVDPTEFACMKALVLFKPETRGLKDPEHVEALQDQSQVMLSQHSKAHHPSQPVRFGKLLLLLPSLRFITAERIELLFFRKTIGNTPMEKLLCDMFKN
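Material: NR2E3–RetCOR corepressor complex | Quantity: 1.35 nM GST-tagged NR2E3 final | Schedule: 5 h at 4 °C | Replication: Singlicate compound wells | Reagent: RetCOR corepressor, biotinylated, 7 nM | Controls: Biotin wells as high control, 0.6% DMSO wells as low control | Signal: TR-FRET, Eu(K)-anti-GST donor, streptavidin-D2 acceptor, ex 340, em 617/671 nm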
PG9 Ab binder – PG9 antibody binding by small molecule. TR-FRET gp120-PG9 antibody binding. inhibition, % at 6.7 µM. 360,000 compounds, 0.43% hits. AID 624416; in the data active means inhibition above about 8.5%
NR2E3 ag-2 – human photoreceptor-specific nuclear receptor agonism | 360,000 compounds, 0.35% hits | CHO-S Gal4-NCOR/VP16-NR2E3 two-hybrid, luciferase | inhibition of corepressor binding, % at 3.98 µM | AID 602229;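 active means inhibition above the mean of all tested compounds plus 3 SD, cut at about 70% in these data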;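 further: higher means lower luciferase signal from less NR2E3 corepressor binding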
Rev-erbA mod – modulates human Rev-erb alpha binding to DNA | P20393 | Rev-erbα–FITC-DNA binding, fluorescence polarization, 90 min | activity, % at 10 µM | 370,000 compounds, 0.79% hits | AID 1259318;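 active means activity above about 14%, limit read from the data; passing the limit was not always enough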
Rev-erbA confirm – confirmation of modulators of human Rev-erb alpha DNA binding. activation, % at 25 µM. 3,000 compounds, 61% hits. Rev-erb alpha FITC-DNA binding, fluorescence polarization, 90 min. shares compounds with Rev-erbA mod;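 active means activation at or above a set limit, or at least 3 SD above the negative control mean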
RORg counter – affects RORgamma DNA binding in a Rev-erb alpha counter-screen; shares compounds with Rev-erbA mod; purified RORgamma protein-FITC-DNA binding, fluorescence polarization; IC50, µM; 910 compounds, 8% hits;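 active means Compounds whose fitted half-maximal concentration for disrupting protein-DNA binding is below 10 micromolar; the record names Rev-erb in its text, so the target is in doubt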
Of the large screens only hits and unclear results are named; the others gave an inactive call (follow-up assays come after a bar, where shown). An excerpt weighted towards active compounds, which were near 1.4% of everything screened.

CCOc1ccc(C2/C(=C(\O)c3ccc4c(c3)OCCO4)C(=O)C(=O)N2Cc2cccnc2)cc1OCC (centres undefined)	none
COc1ccc(CCn2c(-c3ccc(F)cc3)nc3c(c(=O)c4ccccc4n3C)c2=O)cc1OC	Rev-erbA mod 41.0 | Rev-erbA confirm inactive
Cn1c(O)c(N=NC(=O)Cc2c[nH]c3ccccc23)c2ccccc21	none (no result: NR2E3 ag-1)
CN1C(=O)CSC1=NCC12CC3CC(CC(C3)C1)C2	Rev-erbA mod 24 | Rev-erbA confirm 32 | RORg counter inactive
CCc1ccc(-c2cc(C(F)(F)F)n3nc(C(=O)Nc4c(C)nn(Cc5ccccc5Cl)c4C)cc3n2)s1	Rev-erbA mod 72.4 | Rev-erbA confirm 37.7 | RORg counter inactive
N#Cc1c(-c2cccc(F)c2)cc(-c2ccccc2)nc1Br	PG9 Ab binder 9.1, Rev-erbA mod 58 | Rev-erbA confirm 25
O=C(NN1C(=O)/C(=C/c2ccc(O)c([N+](=O)[O-])c2)SC1=S)c1ccccc1Cl	Rev-erbA mod 17 | Rev-erbA confirm 28
O=C(CSc1nnc2scc(-c3ccccc3)n12)Nc1nsc(-c2ccccc2)n1	Rev-erbA mod 43.5 (no result: PG9 Ab binder) | Rev-erbA confirm 38.6 | RORg counter inactive
CCn1c(SCC(=O)Nc2cc(C)on2)nc2sc(C)c(C)c2c1=O	Rev-erbA mod 27 (no result: NR2E3 ag-1, NR2E3 ag-2) | Rev-erbA confirm 35 | RORg counter inactive
O=C(CCCn1c(=S)[nH]c2ccccc2c1=O)N1CCN(c2cccc(Cl)c2)CC1	Rev-erbA mod 26.1 | Rev-erbA confirm 56.8
CN(CC(=O)Nc1ccc(Cl)c(C(F)(F)F)c1)C(=O)c1cn2ccccc2n1	Rev-erbA mod 20.5 | Rev-erbA confirm inactive
CCCC1c2ccc(C)n2CCN1C(=O)Nc1ccccc1Cl (centres undefined)	none
O=C1CC(c2cccc(Cl)c2)Cc2nc(N3CCOCC3)ncc21 (centres undefined)	none
N#C/C(=C(/O)C(Cl)c1ccccc1)c1nc2ccccc2s1 (centres undefined)	Rev-erbA mod 76.3 | Rev-erbA confirm 48.9 | RORg counter inactive
COC(=O)c1c(C(=O)c2ccc(Br)cc2)n(C)c2ccccc12	Rev-erbA mod 18 | Rev-erbA confirm 21
O=C(c1ccccc1)N1N=C(c2ccccc2O)CC1c1ccccc1 (centres undefined)	Rev-erbA mod 57 | Rev-erbA confirm 36 | RORg counter 6.9
CC(=O)NS(=O)(=O)c1ccc(Nc2ccc([N+](=O)[O-])c3nonc23)cc1	Rev-erbA mod 26 | Rev-erbA confirm 21
Cc1cc2cc3c(cc2nc1SCC(=O)O)OCCO3	none
CCCCCCCCN1[C@@H](CC(=O)O)c2cc(C(F)(F)F)ccc2S1(=O)=O	none
COc1ccc(Cn2c3ccc(OC)cc3c3nc4ccccc4nc32)cc1	Rev-erbA mod 25 | Rev-erbA confirm 23
CCc1ccc2nc(/N=C(\N)NC(=O)c3ccccc3)nc(C)c2c1	Rev-erbA mod 23.3 | Rev-erbA confirm inactive
O=C(NCCc1cccs1)c1cccs1	none
Cc1ccc(-c2nc3c(C)cc(Br)cn3c2Cc2cccc(F)c2)cc1	Rev-erbA mod 21 (no result: NR2E3 ag-1) | Rev-erbA confirm 20
COc1cccc(C(=O)NCCS(=O)(=O)NCc2ccc3c(c2)OCO3)c1	none
COC(CNC(=O)CN1CCN(Cc2ccc(F)cc2Cl)C1=O)OC	none
Cc1nn(-c2ccccc2)c(C)c1NC(=O)COC(=O)c1cc(Br)ccc1O	Rev-erbA mod 31.3 | Rev-erbA confirm inactive
CN(C)c1ccc(/C=C(\NC(=O)c2ccccc2)C(=O)NCc2cccnc2)cc1	none
C=CCC1NS(=O)(=O)OC(CCCC)C1O (centres undefined)	none
Cc1ccnc(NC(=O)C(C)N2C(=O)c3ccccc3S2(=O)=O)c1 (centres undefined)	none
O=C(Nc1cccc([N+](=O)[O-])c1)C(=O)N1CCCCC1	none
CCC(=O)Nc1sc(C(=O)Nc2ccccc2OC)c(C)c1C(=O)OC	Rev-erbA mod 42 | Rev-erbA confirm inactive
Cc1c(-c2ccc(F)cc2)nc(N)c(C#N)c1-c1cccs1	Rev-erbA mod 78.0 | Rev-erbA confirm 52.7 | RORg counter 3.21
CC(=O)NC(=S)Nc1ccc2oc(-c3cc(F)c(F)cc3Cl)nc2c1	Rev-erbA mod 50 | Rev-erbA confirm 32 | RORg counter inactive
CCc1ccccc1NC(=O)CSc1nc2cc(C(=O)NCC3CCCO3)ccc2c(=O)n1CC1CCCO1 (centres undefined)	none (no result: NR2E3 ag-1)
Cc1ccc(C)c(N=C2CCCN2Cc2ccccc2)c1C#N	none
Cc1ccc(NS(=O)(=O)c2ccc(-n3cccn3)cc2)c(C)c1	none
Cc1ccc2nc(-c3ccc(NC(=S)NC(=O)CC(C)C)cc3)sc2c1	Rev-erbA mod 22 | Rev-erbA confirm inactive
Cc1cccc(NC(=O)c2ccc3c(Cl)c4c(nc3c2)CCCC4)n1	Rev-erbA mod 23.8 | Rev-erbA confirm inactive
Cc1cccc(NC(=O)CCn2ccnc2C)c1	none
Cc1cc2ccccc2nc1SCC(=O)NC1CCCCC1	none
CC(C)C(NC(=O)c1ccccc1)C(=O)N1CCCCCC1 (centres undefined)	none
COCc1cc(=O)[nH]c(Nc2nc3ccc(C)cc3o2)n1	none
CCOCCCNC(=O)c1cc(-c2ccc(Br)s2)nc2ccccc12	Rev-erbA mod 21 | Rev-erbA confirm inactive
CC(C)c1nc2sc3c(SCC(N)=O)ncnc3c2c2c1CCC2	Rev-erbA mod 869 | Rev-erbA confirm 711 | RORg counter inactive
COc1ccc(-c2cc(C(F)F)n3ncc(C(=O)Nc4cc(C)on4)c3n2)cc1	none
COc1ccc(C(=O)OCCN2CCN(C3CN(Cc4cn(Cc5ccccc5Cl)nn4)S(=O)(=O)C3)CC2)cc1OC (centres undefined)	none (no result: NR2E3 ag-1, PG9 Ab binder, NR2E3 ag-2)
CCCCC[C@H]1CCCCC[C@@H](O)C[C@H](O)[C@H](O)/C=C/C(=O)O1	none (no result: NR2E3 ag-1)
N#Cc1c(-c2ccccc2Cl)cc(-c2ccccc2)nc1Br	Rev-erbA mod 32 | Rev-erbA confirm 22
Cc1nc2ncccn2c1-c1csc(Nc2cccc(C(=O)O)c2)n1	none
CCCC(Oc1ccc(Br)cc1)c1nc2c3cc(OC)c(OC)cc3nc(=S)n2[nH]1 (centres undefined)	Rev-erbA mod 47 | Rev-erbA confirm 39 | RORg counter inactive
Cc1cc(Br)cn2c(Cc3ccccc3)c(-c3cccc(Cl)c3)nc12	Rev-erbA mod 19 (no result: NR2E3 ag-1) | Rev-erbA confirm 16
O=C1OC2(c3ccc(O)cc3Oc3cc(O)ccc32)c2ccccc21	Rev-erbA mod 691 (no result: NR2E3 ag-1, PG9 Ab binder, NR2E3 ag-2) | Rev-erbA confirm 596
CCCn1c(N)c(Sc2ccccc2)c(=O)n(CCC)c1=O	none
C/C(=N\NC(=S)NCCc1ccccc1)c1cccc(Br)c1	none
N#Cc1cc2cc3c(cc2nc1SCC(=O)N1CCOCC1)OCCO3	Rev-erbA mod 17 | Rev-erbA confirm inactive
O=C1N/C(=C\c2ccc(N3CCOCC3)c(F)c2)C(=O)N1Cc1ccccc1	Rev-erbA mod 28 | Rev-erbA confirm inactive
CCOc1ccc(C(=O)/C=C/Nc2ccc(S(=O)(=O)Nc3cc(C)nc(C)n3)cc2)cc1	Rev-erbA mod 19.8 (no result: NR2E3 ag-2) | Rev-erbA confirm inactive
